Data from ChEMBL document CHEMBL1135820, “A sorbitol dehydrogenase inhibitor of exceptional in vivo potency with a long duration of action: 1-(R)-[4-[4-(4,6-dimethyl[1,3,5]triazin-2-yl)- 2R,6S-dimethylpiperazin-1-yl]pyrimidin-2-yl]ethanol” (J Med Chem, 2002).

tested on: not listed separately; assay: pKa value was reported; assay type: physicochemical

With `C[C@H](O)c1nccc(N2C[C@@H](C)N(c3ccnc([C@@H](C)O)n3)[C@@H](C)C2)n1` as the compound, how does the pKa read?
Its pKa is 6.8.

Which pKa does the source give for `Cc1nc(C)nc(N2C[C@@H](C)N(c3ccnc([C@@H](C)O)n3)[C@@H](C)C2)n1` (stereo in doubt; 16) [listing 1 of 2 here] here?
Its pKa is 6.2.

tested on: Rattus norvegicus; assay: Concentration required for […] inhibition of lower sciatic nerve fructose that became elevated in diabetic nerve in streptozotocin diabetic in vivo rat model; assay type: functional

Which Ability does the source give for `Cc1nc(-c2ccccc2)nc(N2C[C@@H](C)N(c3ccnc([C@@H](C)O)n3)[C@@H](C)C2)n1` here?
Its Ability is 81%.

With `C[C@H](O)c1nccc(N2C[C@@H](C)N(c3ccnc([C@@H](C)O)n3)[C@@H](C)C2)n1` as the compound, how does the ED90 read?
Its ED90 is 2 mg/kg.

Which ED90 does the source give for `Cc1ncnc(N2C[C@@H](C)N(c3ccnc([C@@H](C)O)n3)[C@@H](C)C2)n1` here?
The ED90 was 0.3 mg/kg.

For `C[C@@H]1CN(c2ccnc(N3CCN(C)CC3)n2)C[C@H](C)N1c1ccnc([C@@H](C)O)n1`, which ED90 is on record?
The ED90 was 1 mg/kg.

Which ED90 does the source give for `Cc1cn(-c2nccc(N3C[C@@H](C)N(c4ccnc([C@@H](C)O)n4)[C@@H](C)C3)n2)cn1` here?
Its ED90 is 1 mg/kg.

For `Cc1cn(-c2nccc(N3C[C@@H](C)N(c4ccnc([C@@H](C)O)n4)[C@@H](C)C3)n2)c(C)n1`, which ED90 is on record?
Its ED90 is 1 mg/kg.

Which ED90 does the source give for `C[C@@H]1CN(c2ncnc(-c3ccccc3)n2)C[C@H](C)N1c1ccnc([C@@H](C)O)n1` here?
Its ED90 is 1 mg/kg.

For `Cc1nc(C)nc(N2C[C@@H](C)N(c3ccnc([C@@H](C)O)n3)[C@@H](C)C2)n1` (stereo in doubt; 16) [listing 1 of 2 here], which ED90 is on record?
The ED90 was 0.05 mg/kg.

species on record: Rattus norvegicus; assay: % Ability to inhibit lower sciatic nerve fructose that became elevated in diabetic nerve in streptozotocin diabetic rat model at 0.05 mpk; assay type: functional
Outline: (§1)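 Chronically diabetic rats were dosed at 0.05 or 1 mg/kg in a chronic test. Sciatic nerve fructose was measured and reported as percent inhibition of the diabetes-induced fructose elevation in sciatic nerve.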

Which Ability does the source give for `Cc1nc(C)nc(N2C[C@@H](C)N(c3ccnc([C@@H](C)O)n3)[C@@H](C)C2)n1` (stereo in doubt; 16a) here?
Its Ability is 56%.

tested on: Rattus norvegicus; assay: % Ability to inhibit lower sciatic nerve fructose that became elevated in diabetic nerve in streptozotocin diabetic rat model at 1 mg/kg; assay type: functional; outline: as §1

Which Ability does the source give for `Cc1nc(CO)nc(N2C[C@@H](C)N(c3ccnc([C@@H](C)O)n3)[C@@H](C)C2)n1` here?
The Ability was 65%.

target: T1, Sorbitol dehydrogenase (Homo sapiens, UniProt Q00796); assay: Concentration required for 50% for in vitro activity against human SDH (sorbitol dehydrogenase)
T1 sequence (Q00796 whole entry): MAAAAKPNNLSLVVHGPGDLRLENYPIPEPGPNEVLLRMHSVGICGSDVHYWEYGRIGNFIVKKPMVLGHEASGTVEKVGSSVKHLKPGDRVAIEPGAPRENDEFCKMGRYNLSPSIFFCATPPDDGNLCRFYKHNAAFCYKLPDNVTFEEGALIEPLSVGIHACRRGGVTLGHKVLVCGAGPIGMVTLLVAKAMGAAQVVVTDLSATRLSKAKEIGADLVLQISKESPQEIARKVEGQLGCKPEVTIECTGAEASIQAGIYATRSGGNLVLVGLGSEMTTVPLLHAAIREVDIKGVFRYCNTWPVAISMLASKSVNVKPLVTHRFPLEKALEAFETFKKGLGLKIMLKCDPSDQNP

Which IC50 does the source give for `Cc1nc(-c2ccccc2)nc(N2C[C@@H](C)N(c3ccnc([C@@H](C)O)n3)[C@@H](C)C2)n1` here?
The IC50 was 0.043 µM.

For `Cc1ncnc(N2C[C@@H](C)N(c3ccnc([C@@H](C)O)n3)[C@@H](C)C2)n1`, which IC50 is on record?
The IC50 was 0.007 µM.

For `C[C@@H]1CN(c2ccnc(N3CCN(C)CC3)n2)C[C@H](C)N1c1ccnc([C@@H](C)O)n1`, which IC50 is on record?
Its IC50 is 0.004 µM.

Which IC50 does the source give for `Cc1cn(-c2nccc(N3C[C@@H](C)N(c4ccnc([C@@H](C)O)n4)[C@@H](C)C3)n2)cn1` here?
Its IC50 is 0.013 µM.

With `Cc1cn(-c2nccc(N3C[C@@H](C)N(c4ccnc([C@@H](C)O)n4)[C@@H](C)C3)n2)c(C)n1` as the compound, how does the IC50 read?
The IC50 was 0.004 µM.

Which IC50 does the source give for `Cc1nc(C)nc(N2C[C@@H](C)N(c3ccnc([C@@H](C)O)n3)[C@@H](C)C2)n1` (stereo in doubt; 16a) here?
The IC50 was 0.016 µM.

Which IC50 does the source give for `C[C@@H]1CN(c2ncnc(-c3ccccc3)n2)C[C@H](C)N1c1ccnc([C@@H](C)O)n1` here?
Its IC50 is 0.007 µM.

With `Cc1nc(C)nc(N2C[C@@H](C)N(c3ccnc([C@@H](C)O)n3)[C@@H](C)C2)n1` (stereo in doubt; 16) [listing 1 of 2 here] as the compound, how does the IC50 read?
Its IC50 is 0.005 µM.

target: T1, Sorbitol dehydrogenase; assay: Concentration required for 50% in vitro activity against human SDH (sorbitol dehydrogenase)

For `C[C@H](O)c1nccc(N2C[C@@H](C)N(c3ccnc([C@@H](C)O)n3)[C@@H](C)C2)n1`, which IC50 is on record?
Its IC50 is 0.01 µM.

target: T2, Sorbitol dehydrogenase (Rattus norvegicus, UniProt P27867); assay: Concentration required for 50% in vitro activity against rat SDH (sorbitol dehydrogenase)
T2 sequence (P27867 whole entry): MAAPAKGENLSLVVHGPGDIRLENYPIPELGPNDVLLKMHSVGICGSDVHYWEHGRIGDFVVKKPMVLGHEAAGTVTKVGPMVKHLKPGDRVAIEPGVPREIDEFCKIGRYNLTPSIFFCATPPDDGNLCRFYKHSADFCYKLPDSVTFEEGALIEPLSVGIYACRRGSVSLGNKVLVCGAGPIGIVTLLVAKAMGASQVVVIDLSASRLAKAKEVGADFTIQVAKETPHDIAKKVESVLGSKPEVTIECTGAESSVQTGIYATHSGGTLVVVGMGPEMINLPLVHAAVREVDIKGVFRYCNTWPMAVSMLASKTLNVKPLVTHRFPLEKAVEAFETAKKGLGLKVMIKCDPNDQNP

With `Cc1nc(-c2ccccc2)nc(N2C[C@@H](C)N(c3ccnc([C@@H](C)O)n3)[C@@H](C)C2)n1` as the compound, how does the IC50 read?
The IC50 was 0.039 µM.

With `C[C@H](O)c1nccc(N2C[C@@H](C)N(c3ccnc([C@@H](C)O)n3)[C@@H](C)C2)n1` as the compound, how does the IC50 read?
Its IC50 is 0.011 µM.

For `Cc1ncnc(N2C[C@@H](C)N(c3ccnc([C@@H](C)O)n3)[C@@H](C)C2)n1`, which IC50 is on record?
Its IC50 is 0.005 µM.

For `C[C@H](O)c1nccc(N2[C@H](C)CN(c3ccnc(N4CCN(C)CC4)n3)C[C@@H]2C)n1`, which IC50 is on record?
Its IC50 is 0.032 µM.

For `C[C@@H]1CN(c2ccnc(N3CCN(C)CC3)n2)C[C@H](C)N1c1ccnc([C@@H](C)O)n1`, which IC50 is on record?
The IC50 was 0.006 µM.

With `Cc1cn(-c2nccc(N3C[C@@H](C)N(c4ccnc([C@@H](C)O)n4)[C@@H](C)C3)n2)cn1` as the compound, how does the IC50 read?
The IC50 was 0.011 µM.

With `Cc1cn(-c2nccc(N3C[C@@H](C)N(c4ccnc([C@@H](C)O)n4)[C@@H](C)C3)n2)c(C)n1` as the compound, how does the IC50 read?
The IC50 was 0.007 µM.

Which IC50 does the source give for `Cc1nc(C)nc(N2C[C@@H](C)N(c3ccnc([C@@H](C)O)n3)[C@@H](C)C2)n1` (stereo in doubt; 16a) here?
The IC50 was 0.009 µM.

Which IC50 does the source give for `Cc1nc(CO)nc(N2C[C@@H](C)N(c3ccnc([C@@H](C)O)n3)[C@@H](C)C2)n1` here?
The IC50 was 0.02 µM.

For `C[C@@H]1CN(c2ncnc(-c3ccccc3)n2)C[C@H](C)N1c1ccnc([C@@H](C)O)n1`, which IC50 is on record?
Its IC50 is 0.01 µM.

For `Cc1nc(C)nc(N2C[C@@H](C)N(c3ccnc([C@@H](C)O)n3)[C@@H](C)C2)n1` (stereo in doubt; 16) [listing 1 of 2 here], which IC50 is on record?
Its IC50 is 0.004 µM.

target: T3, Sorbitol dehydrogenase (Rattus norvegicus) (UniProt P27867); assay: In vitro inhibitory activity against rat sorbitol dehydrogenase and concentration that cause 90% inhibition was reported
T3 sequence (whole entry): T2 sequence (P27867 whole entry)

With `Cc1nc(C)nc(N2C[C@@H](C)N(c3ccnc([C@@H](C)O)n3)[C@@H](C)C2)n1` (stereo in doubt; 16) [listing 2 of 2 here] as the compound, how does the IC90 read?
The IC90 was 0.01 µM.

target: T3, Sorbitol dehydrogenase (Rattus norvegicus)

Which IC90 does the source give for `C[C@H](O)c1nccc(N2C[C@@H](C)N(c3ccnc([C@@H](C)O)n3)[C@@H](C)C2)n1` here?
Its IC90 is 0.031 µM.
